The results in this text go back to ChEMBL document CHEMBL1140177 (J Med Chem, 2008).

The IC50 is the concentration that gives 50% inhibition. The term solubility denotes the concentration that dissolves in the medium under given conditions. As usually defined, the AUC is the area under the concentration-time curve, a measure of exposure. In general, bioavailability refers to dose-corrected exposure relative to a reference, in per cent.

Data set [1] relates to Human immunodeficiency virus 1. In words: Antiviral activity against wild type HIV1 infected in human MT4 cells after 72 hrs in presence of 10% fetal bovine serum. Type of data set: functional. The note with it: Human immunodeficiency virus 1, MT4, 72 h; read-out: CIC95. In outline:
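MT-4 human T-lymphoid cells in RPMI 1640 with 10% FBS. CIC95 is the concentration that inhibits viral spread by >95%. Values are either geometric means of two determinations or given with standard deviations for n > 3 or n > 50.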

Data set [2] concerns Human immunodeficiency virus 1. Nature of the data set: Antiviral activity against HIV1 with reverse transcriptase Y181C mutant infected in human MT4 cells after 72 hrs in presence of 10% fetal bovine serum. Type of data set: functional. The following applies: Human immunodeficiency virus 1, MT4, 72 h; read-out: CIC95. In outline:
(§1)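 Mutant HIV-1 spread was assayed in MT-4 human T-lymphoid cells kept in RPMI 1640 with 10% FBS. CIC95 is the concentration that inhibits viral spread by >95%. Values are geometric means of two determinations, or mean with standard deviation where n > 3. Cytotoxicity was checked up to an assay limit of 8.3 µM.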

Data set [3] concerns Human immunodeficiency virus 1. Nature of the data set: Antiviral activity against wild type HIV1 infected in human MT4 cells after 72 hrs in presence of 50% normal human serum. The following applies: Human immunodeficiency virus 1, MT4, 72 h; read-out: CIC95. In kind it is functional. In outline: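 MT-4 human T-lymphoid cells in RPMI 1640 with 50% NHS. CIC95 is the concentration that inhibits viral spread by >95%. Values are either geometric means of two determinations or given with standard deviations for n > 3 or n > 50.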

Data set [4] relates to Human immunodeficiency virus 1. Nature of the data set: Antiviral activity against HIV1 with reverse transcriptase K103N mutant infected in human MT4 cells after 72 hrs in presence of 10% fetal bovine serum. Type of data set: functional. The note with it: Human immunodeficiency virus 1, MT4, 72 h; read-out: CIC95. In outline: as §1
Data set [5] concerns Human immunodeficiency virus 1. In words: Antiviral activity against HIV1 with reverse transcriptase K103N/P225H mutant in presence of 40% normal human serum. Type of data set: functional, organism-based.
Data set [6] is filed under the species Canis familiaris. Nature of the data set: Toxicity in cardiovascular dog model assessed as effect on blood pressure. In kind it is organism-based, Canis lupus familiaris. The note with it: in vivo. In outline:
(§2)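 Conscious dog cardiovascular model, with QTc, heart rate and blood pressure monitored at plasma levels up to 55 µM.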

The species entered for data set [7] is Canis familiaris. In words: Toxicity in cardiovascular dog model assessed as effect on heart rate. In kind it is organism-based, Canis lupus familiaris. The following applies: in vivo. In outline: as §2
For data set [8], the system named is Human immunodeficiency virus 1. Nature of the data set: Antiviral activity against HIV1 with reverse transcriptase Y188L mutant in presence of 40% normal human serum. Type of data set: functional, organism-based.
Data set [9] in a line: Solubility at pH 2. Type of data set: physicochemical. The following applies: buffer.
The test system of data set [10] is Human immunodeficiency virus 1. In words: Antiviral activity against HIV1 with reverse transcriptase V179E mutant in presence of 40% normal human serum. Type of data set: functional, organism-based.
Data set [11] is described as follows: AUC in Beagle dog at 10 mg/kg, po. Type of data set: ADME, organism-based, Canis lupus familiaris. On the set-up: dose 10 mg/kg, route oral. The note with it: plasma. The gist of the method: (§3)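 Three beagle dogs, averaged. Oral dose 10 mpk in 0.5% methocel; intravenous dose 2 mpk in DMSO. Individual values within 25% of mean.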
A short description of data set [12]: AUC in Sprague-Dawley rat at 10 mg/kg, po. Type of data set: ADME, organism-based. On the set-up: dose 10 mg/kg, route oral. The following applies: plasma.
A short description of data set [13]: Oral bioavailability in Beagle dog at 10 mg/kg. Type of data set: ADME, organism-based, Canis lupus familiaris. The following applies: in vivo. The gist of the method: as §3
Data set [14] in a line: Clearance in rhesus monkey at 10 mg/kg, po and 2 mg/kg, iv. The note with it: in vivo. Type of data set: ADME, organism-based, Macaca mulatta.
Data set [15] in a line: Clearance in Beagle dog at 10 mg/kg, po and 2 mg/kg, iv. In kind it is ADME, organism-based, Canis lupus familiaris. The note with it: in vivo. The gist of the method: as §3
The test system of data set [16] is Human immunodeficiency virus 1. In words: Antiviral activity against wild type HIV1 in presence of 40% normal human serum. Type of data set: functional, organism-based. In outline: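 Monogram Bioscience PhenoScreen cell-culture assay run with 40% NHS. […] Value is the geometric mean of n = 2.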
A short description of data set [17]: AUC in rhesus monkey at 10 mg/kg, po. On the set-up: dose 10 mg/kg, route oral. Type of data set: ADME, organism-based, Macaca mulatta. The note with it: plasma.
Data set [18] deals with Human immunodeficiency virus 1. Nature of the data set: Antiviral activity against HIV1 with reverse transcriptase K101E/G190A mutant in presence of 40% normal human serum. Type of data set: functional, organism-based.
Data set [19] concerns Human immunodeficiency virus 1. In words: Antiviral activity against HIV1 with reverse transcriptase V106A mutant in presence of 40% normal human serum. Type of data set: functional, organism-based.
Data set [20] concerns Human immunodeficiency virus 1. In words: Antiviral activity against HIV1 with reverse transcriptase P236L mutant in presence of 40% normal human serum. Type of data set: functional, organism-based.
The test system of data set [21] is Human immunodeficiency virus 1. Nature of the data set: Antiviral activity against HIV1 with reverse transcriptase K103N/Y181C/G190A mutant in presence of 40% normal human serum. In kind it is functional, organism-based.
The subject of data set [22] is Human immunodeficiency virus 1. Nature of the data set: Antiviral activity against HIV1 with reverse transcriptase K103N/V179E mutant in presence of 40% normal human serum. Type of data set: functional, organism-based.
For the next data set, the system named is Rattus norvegicus. Nature of the data set: Half life in Sprague-Dawley rat at 10 mg/kg, po and 3 mg/kg, iv. Type of data set: ADME, organism-based. The note with it: in vivo. The gist of the method:
(§4)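 Three Sprague-Dawley rats, averaged. Oral dose 10 mpk in 0.5% methocel; intravenous dose 3 mpk in DMSO. Individual values within 25% of mean.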

A short description of data set [23]: Volume of distribution in Sprague-Dawley rat at 10 mg/kg, po and 3 mg/kg, iv. Type of data set: ADME, organism-based. The note with it: in vivo. In outline:
as §4

Data set [24] relates to Human immunodeficiency virus 1. In words: Antiviral activity against HIV1 with reverse transcriptase Y181C/G190A mutant in presence of 40% normal human serum. Type of data set: functional, organism-based.
Data set [25] relates to Human immunodeficiency virus 1. In words: Antiviral activity against HIV1 with reverse transcriptase K103N/G190A mutant in presence of 40% normal human serum. In kind it is functional, organism-based.
Data set [26] has as its system Human immunodeficiency virus 1. Nature of the data set: Antiviral activity against HIV1 with reverse transcriptase L100I mutant in presence of 40% normal human serum. In kind it is functional, organism-based.
In data set [27] the test system is Human immunodeficiency virus 1. In words: Antiviral activity against HIV1 with reverse transcriptase G190A mutant in presence of 40% normal human serum. In kind it is functional, organism-based.
For data set [28], the system named is Human immunodeficiency virus 1. Nature of the data set: Antiviral activity against HIV1 with reverse transcriptase F227L mutant in presence of 40% normal human serum. In kind it is functional, organism-based.
Data set [29] can be described thus: Oral bioavailability in rhesus monkey at 10 mg/kg. Type of data set: ADME, organism-based, Macaca mulatta. The note with it: in vivo.
The subject of data set [30] is Canis familiaris. Nature of the data set: Half life in Beagle dog at 10 mg/kg, po and 2 mg/kg, iv. In kind it is ADME, organism-based, Canis lupus familiaris. The following applies: in vivo. In outline: as §3
Data set [31] has as its system Human immunodeficiency virus 1. In words: Antiviral activity against HIV1 with reverse transcriptase K103N/Y181C mutant in presence of 40% normal human serum. Type of data set: functional, organism-based.
Data set [32] deals with Human immunodeficiency virus 1. In words: Antiviral activity against HIV1 with reverse transcriptase Y181C mutant in presence of 40% normal human serum. In kind it is functional, organism-based.
The test system of data set [33] is Human immunodeficiency virus 1. In words: Antiviral activity against HIV1 with reverse transcriptase G190S mutant in presence of 40% normal human serum. Type of data set: functional, organism-based.
For data set [34], the species on record is Canis familiaris. Nature of the data set: Toxicity in cardiovascular dog model assessed as effect on QTc intervals. Type of data set: organism-based, Canis lupus familiaris, Heart. The following applies: in vivo. The gist of the method:
as §2

A short description of data set [35]: Clearance in Sprague-Dawley rat at 10 mg/kg, po and 3 mg/kg, iv. The following applies: in vivo. In kind it is ADME, organism-based. The gist of the method:
as §4

The nature of data set [36]: Oral bioavailability in Sprague-Dawley rat at 10 mg/kg. Type of data set: ADME, organism-based. The following applies: in vivo.
The nature of data set [37]: Volume of distribution in Beagle dog at 10 mg/kg, po and 2 mg/kg, iv. Type of data set: ADME, organism-based, Canis lupus familiaris. The note with it: in vivo. The gist of the method: as §3
Data set [38] is described as follows: Volume of distribution in rhesus monkey at 10 mg/kg, po and 2 mg/kg, iv. In kind it is ADME, organism-based, Macaca mulatta. The note with it: in vivo.
Data set [39] deals with Human immunodeficiency virus 1. In words: Antiviral activity against HIV1 with reverse transcriptase K103N mutant in presence of 40% normal human serum. Type of data set: functional, organism-based.
The target in data set [40] is Human immunodeficiency virus type 1 reverse transcriptase (Human immunodeficiency virus 1, UniProt Q72547, K103N). Nature of the data set: Inhibition of HIV1 RT polymerase K103N mutant by SPA.
The target in data set [41] is Human immunodeficiency virus type 1 reverse transcriptase (Human immunodeficiency virus 1, UniProt Q72547). In words: Inhibition of wild type HIV1 RT polymerase by SPA.
Data set [42] deals with Human immunodeficiency virus type 1 reverse transcriptase (Human immunodeficiency virus 1, UniProt Q72547, Y181C). Nature of the data set: Inhibition of HIV1 RT polymerase Y181C mutant by SPA.

≈ marks a conversion by molar mass, not a printed value.

In the case of `N#Cc1cc(Cl)cc(Oc2cc(OCc3n[nH]c4ccccc34)ccc2Cl)c1`, the IC95 in [1] came out at 22.6 nM; in data set [2], 102 nM; in data set [3], 114 nM; in data set [4], 33 nM.
For `N#Cc1cc(Cl)cc(Oc2cc(OCc3n[nH]c4nc(N)ccc34)ccc2Cl)c1`, the IC50 in data set [5] was 1.2 nM; in data set [8], more than 1000 nM; in data set [10], 5 nM; in [16] it was 1.35 nM; in data set [18] it was 10.1 nM; in data set [19], 147 nM. Moreover, the IC50 was 4.2 nM in [20]; 98.3 nM in data set [21]; 9.6 nM in data set [22]; 14.8 nM in data set [24]; 9.6 nM in data set [25]; 1.8 nM in [26]. The IC50 in data set [27] amounted to 1.5 nM; in data set [28], 0.7 nM; in [31], 84 nM; in data set [32] it was 5.6 nM; in [33], 7.6 nM; in data set [39] it was 4.4 nM. For the same molecule, the Activity result in the data set filed under Canis familiaris [6], in the data set listed under Canis familiaris [7] and in the data set listed under Canis familiaris [34] was “Non-toxic” in each case. The IC95 in [1] was 8.4 nM; in [2] it was 19 nM; in data set [3], 34 nM; in data set [4], 11.4 nM. In data set [9], this molecule showed a solubility of 10 µg/mL (≈ 23.5 µM). Besides, the AUC in [11] came to 31.3 µM·h; in [12] it was 22.7 µM·h; in data set [17], 0.3 µM·h. Besides, the results for the bioavailability in data set [13], in [29] and in [36] were 47%, 1% and 52%, respectively. Besides, the values for the clearance in [14], in data set [15] and in data set [35] were 15.8 mL/min/kg, 5.8 mL/min/kg and 9 mL/min/kg, respectively. Also, the t1/2 turned out to be 3.5 h in the data set on Rattus norvegicus and 3.9 h in the data set on Canis familiaris [30]. For the same molecule, the Vd in data set [23] is 2 L/kg; in data set [37], 1.7 L/kg; in data set [38] it was 1.9 L/kg.
Consider `N#Cc1cc(Cl)cc(Oc2cc(OCc3n[nH]c4ccncc34)ccc2Cl)c1`, for which the results for the IC50 in data set [40], in data set [41] and in [42] were 3.8 nM, 1.2 nM and 6.2 nM, respectively. Moreover, the IC95 in data set [1] was 169 nM; in [2], 278 nM; in data set [3] it was 307 nM; in data set [4], 922 nM.
